Calls of active or inactive are those of the source. The rule behind the calls is not given here.
How the values were obtained:
[1] = biological target: T1, Cellular tumor antigen p53 (Homo sapiens, UniProt P04637); test: Activation of p53 in human NUGC4 cells assessed as change in CDC25C mRNA level at 60 uM after 18 hrs by RT-PCR method relative to control; type: cell-based; details: read-out: FC
Outline: (§1)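 p53 signaling qPCR array of 84 p53-pathway genes. Cells were treated in 6-well plates for 18 h with 0.5% DMSO in compound and control samples. Total RNA was extracted and fold-changes were obtained by the ΔΔCt method against untreated control, with β2-microglobulin (B2M) as housekeeping gene. Two independent biological replicates per cell line.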

[2] = biological target: T1, Cellular tumor antigen p53; test: Activation of p53 in human NUGC4 cells assessed as change in BCL2A1 mRNA level at 60 uM after 18 hrs by RT-PCR method relative to control; type: cell-based; details: read-out: FC
Outline: (§2)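 p53 signalling qPCR array covering 84 p53 pathway genes. Cells were exposed for 18 h, and compound and control wells both held 0.5% DMSO. Total RNA was extracted and purified. Fold-changes were calculated by the ΔΔCt method against the untreated sample, with β2-microglobulin (B2M) as the housekeeping gene. Each cell line was run in two independent biological replicates.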

[3] = test system: Cellular tumor antigen p53 (Homo sapiens), P04637 [Y220C]; test: Activation of p53 Y220C mutant in human NUGC3 cells assessed as change in GML mRNA level at 60 uM after 18 hrs by RT-PCR method relative to control; type: cell-based
Outline: (§3)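 p53 signalling qPCR array covering 84 genes. Cells were exposed for 18 h, with 0.5% DMSO in both compound and control samples. Total RNA was extracted and purified. Fold-changes were calculated by ΔΔCt using β2-microglobulin (B2M) as the housekeeping gene. Two independent biological replicates were run per cell line.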

[4] = test system: Cellular tumor antigen p53 (Homo sapiens), P04637 [Y220C]; test: Activation of p53 Y220C mutant in human NUGC3 cells assessed as change in EGFR mRNA level at 60 uM after 18 hrs by RT-PCR method relative to control; type: cell-based; outline: as §3
[5] = biological target: T1, Cellular tumor antigen p53; test: Activation of p53 in human NUGC4 cells assessed as change in MDM2 mRNA level at 60 uM after 18 hrs by RT-PCR method relative to control; type: cell-based; details: read-out: FC; outline: as §1
[6] = test system: Cellular tumor antigen p53 (Homo sapiens), P04637 [Y220C]; test: Activation of p53 Y220C mutant in human NUGC3 cells assessed as change in TP73 mRNA level at 60 uM after 18 hrs by RT-PCR method relative to control; type: cell-based; outline: as §2
Huh-7 = test: Upregulation of MDM2 mRNA level in p53 Y220C mutant knockout human HuH7 cells at 30 uM after 18 hrs by RT-PCR method; type: functional, cell-based
[7] = test system: Cellular tumor antigen p53 (Homo sapiens), P04637 [Y220C]; test: Activation of p53 Y220C mutant in human NUGC3 cells assessed as change in HK2 mRNA level at 60 uM after 18 hrs by RT-PCR method relative to control; type: cell-based; outline: as §3
[8] = biological target: T1, Cellular tumor antigen p53; test: Activation of p53 in human NUGC4 cells assessed as change in CASP9 mRNA level at 60 uM after 18 hrs by RT-PCR method relative to control; type: cell-based; details: read-out: FC; outline: as §1

`CCNC(=O)c1c(O)c(I)c(-n2cccc2)c2sc(N(CC)CC)nc12` showed a fold induction at 60 µM [1] of 0.9, a fold induction at 60 µM [2] of 6.1 and a fold change (FC) [3] of 3.1. It also gave a fold change (FC) [4] of 1, a fold induction at 60 µM [5] of 0.8 and a fold change (FC) [6] of 1.2. For the same molecule, the Activity (Huh-7) was “inactive”, the fold change (FC) [7] was 1.7 and the fold induction at 60 µM [8] was 1.
